# Laboratory results taken from ChEMBL document CHEMBL5712896, “Targeting EHMT2 reverses EGFR-TKI resistance in NSCLC by epigenetically regulating the PTEN/AKT signaling pathway” (2018).
# Calls of active or inactive are those of the source. The calls are words filed in the database; no cut-off is given here.
# How the values were obtained:
# [1] = test system: PC-9/ER; assay: Induction of apoptosis in human PC-9/ER cells assessed as increased cleaved-PARP expression at 10 uM measured by Western blot analysis; assay type: functional, cell-based
# Outline: (§1)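 Resistant PC9/ER and HCC827/ER cells treated with 10 μM epigenetic inhibitor (DMSO control). Cleaved PARP detected by western blot on 10–15% SDS-PAGE with ECL, normalized to β-actin.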
# [2] = test system: HCC827ER; assay: Induction of apoptosis in human HCC827ER cells assessed as increased cleaved-PARP expression at 10 uM measured by Western blot analysis; assay type: functional, cell-based; outline: as §1
# [3] = test system: PC-9/ER; assay: Induction of apoptosis in human PC-9/ER cells assessed as necrotic cells at 10 uM for 48 hrs by annexin V/PI staining based flow cytometric analysis (reference value: 0.1%); assay type: functional
# [4] = test system: HCC827ER; assay: Induction of apoptosis in human HCC827ER cells assessed as viable cells at 10 uM for 48 hrs by annexin V/PI staining based flow cytometric analysis (reference value: 94.4%); assay type: functional; conditions: read-out: Activity
# [5] = test system: HCC827ER; assay: Induction of apoptosis in human HCC827ER cells assessed as early apoptotic cells at 10 uM for 48 hrs by annexin V/PI staining based flow cytometric analysis (reference value: 1.8%); assay type: functional
# [6] = test system: HCC827ER; assay: Induction of apoptosis in human HCC827ER cells assessed as necrotic cells at 10 uM for 48 hrs by annexin V/PI staining based flow cytometric analysis (reference value: 0.3%); assay type: functional
# [7] = test system: PC-9/ER; assay: Induction of apoptosis in human PC-9/ER cells assessed as early apoptotic cells at 10 uM for 48 hrs by annexin V/PI staining based flow cytometric analysis (reference value: 1.9%); assay type: functional
# [8] = test system: PC-9/ER; assay: Induction of apoptosis in human PC-9/ER cells assessed as viable cells at 10 uM for 48 hrs by annexin V/PI staining based flow cytometric analysis (reference value: 94.2%); assay type: functional; conditions: read-out: Activity
# [9] = test system: PC-9/ER; assay: Induction of apoptosis in human PC-9/ER cells assessed as late apoptotic cells at 10 uM for 48 hrs by annexin V/PI staining based flow cytometric analysis (reference value: 3.8%); assay type: functional
# [10] = test system: PC-9/ER; assay: Antiproliferative activity against human PC-9/ER cells assessed as inhibition of cell growth upto 10 uM incubated for 48 hrs by MTT assay; assay type: functional, cell-based
# Outline: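 PC9/ER cells (made resistant by 3 months in Erlotinib, 0.5–2 μM, RPMI-1640 with 10% FBS) seeded at 8 × 10^4 cells/ml, left overnight, then exposed to 5 or 10 μM inhibitor (DMSO control) for 48 h. MTT (2.5 mg/ml stock) was added for 4 h at 37 °C, formazan dissolved in DMSO, OD read at 570 nm.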
# [11] = test system: HCC827ER; assay: Induction of apoptosis in human HCC827ER cells assessed as late apoptotic cells at 10 uM for 48 hrs by annexin V/PI staining based flow cytometric analysis (reference value: 3.5%); assay type: functional
# [12] = test system: Mus musculus; assay: In vivo inhibition of AKT phosphorylation in human PC-9/ER cells xenografted SCID mouse assessed as reduction of H3K9Me2 expression at 2.5 mg/kg, ip bid for 3 weeks; assay type: functional, organism-based
# Outline: (§2)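 Tumors were excised after 3 weeks from PC9/ER xenografts in SCID mice dosed with UNC0642 (2.5 mg/kg bid i.p.) with or without Erlotinib (12.5 mg/kg/day i.p.), saline as control. Tissue lysates were run on western blot for H3K9Me2, PTEN, p-AKT and AKT, normalized to β-actin or Histone3.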
# [13] = test system: PC-9/ER; assay: Antitumor activity against human PC-9/ER cells xenografted in SCID mouse assessed as inhibition of tumor growth at 2.5 mg/kg, ip bid for 3 weeks; assay type: functional, organism-based
# Outline: (§3)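 Male SCID mice, 7–8 weeks old, injected s.c. in the right flank with 5 × 10^6 PC9/ER cells in PBS. At an average tumor volume of 50 mm3, randomized into groups of n = 6: saline, UNC0642 2.5 mg/kg bid i.p., Erlotinib 12.5 mg/kg/day i.p., or both. Tumor volume tracked and body weight recorded; tumors weighed after sacrifice at 3 weeks.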
# [14] = test system: PC-9/ER; assay: Antitumor activity against human PC-9/ER cells xenografted in SCID mouse assessed as reduction of tumor weight at 2.5 mg/kg, ip bid for 3 weeks relative to control; assay type: functional; design: scale not given: the % may be the effect or the level left; outline: as §3
# [15] = test system: Mus musculus; assay: In vivo inhibition of AKT phosphorylation in human PC-9/ER cells xenografted SCID mouse assessed as increase in PTEN expression at 2.5 mg/kg, ip bid for 3 weeks; assay type: functional, organism-based; outline: as §2
# [16] = test system: PC-9/ER; assay: Antitumor activity against human PC-9/ER cells xenografted in SCID mouse assessed as reduction of tumor weight at 2.5 mg/kg, ip bid for 3 weeks in presence of erlotinib relative to control; assay type: functional; design: scale not given: the % may be the effect or the level left; outline: as §3
# [17] = Upregulation of PTEN mRNA expression level in human PC-9/ER cells assessed as increase in fold change at 10 uM by Western blot analysis; assay type: functional; conditions: in the assay text read “real-time RT-PCR” for “Western blot analysis”
# Outline: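 PC9/ER cells were treated with 10 μM UNC0638 or transfected with 20 nM EHMT2 siRNA, with DMSO or scramble siRNA as controls. Total RNA was extracted, reverse transcribed, and PTEN mRNA measured by SYBR Green real-time RT-PCR, normalized to GAPDH and expressed as fold change versus control. PTEN protein was checked separately by western blot against β-actin.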
SMILES,Activity [1],Activity [2],Activity [3] [%],viability at 10 µM [4] [%],Activity [5] [%],Activity [6] [%],Activity [7] [%],viability at 10 µM [8] [%],Activity [9] [%],Activity [10],Activity [11] [%],other results
Cc1cn(CCN2CCN(c3ccccc3-c3cc(C#N)cc(C(=O)NCCCN4CCCC4)c3)CC2)c2ccccc12,inactive,inactive,–,–,–,–,–,–,–,–,–,–
O=C(/C=C/c1cccc(S(=O)(=O)Nc2ccccc2)c1)NO [BELINOSTAT],–,–,0.9,82.3,9.4,1.3,12.8,75.8,10.5,Active,7,–
COc1cc2nc(N3CCCC3)nc(NCCCCCN3CCCC3)c2cc1OC,inactive,inactive,–,–,–,–,–,–,–,–,–,–
COc1cc2c(NC3CCN(C(C)C)CC3)nc(N3CCC(F)(F)CC3)nc2cc1OCCCN1CCCC1,–,–,–,–,–,–,–,–,–,–,–,inhibition [12]: Active; Activity [13]: Active; Activity [14]: 37.2%; inhibition [15]: Active; Activity [16]: 68.2%
Cc1sc2c(c1C)C(c1ccc(Cl)cc1)=N[C@@H](CC(=O)OC(C)(C)C)c1nnc(C)n1-2,–,–,0.2,63.4,26.4,0.2,4.8,89.8,5.2,Active,10,–
Nc1ncn([C@@H]2O[C@H](CO)[C@@H](O)[C@H]2O)c(=O)n1,Active,Active,–,–,–,–,–,–,–,Active,–,–
O=C(O)CCNc1cc(N2CCc3ccccc3CC2)nc(-c2ccccn2)n1,inactive,inactive,–,–,–,–,–,–,–,–,–,–
CC[C@H](C)n1cc(C)c2c(C(=O)NCc3c(C)cc(C)[nH]c3=O)cc(-c3ccc(N4CCNCC4)nc3)cc21,Active,Active,–,–,–,–,–,–,–,Active,–,–
CC(C)N(C[C@H]1O[C@@H](n2cnc3c(N)ncnc32)[C@H](O)[C@@H]1O)[C@H]1C[C@@H](CCc2nc3cc(C(C)(C)C)ccc3[nH]2)C1,inactive,inactive,–,–,–,–,–,–,–,–,–,–
COc1cc2c(NC3CCN(C(C)C)CC3)nc(C3CCCCC3)nc2cc1OCCCN1CCCC1,Active,Active,0.2,41.9,43.1,0,40.8,38.5,20.5,Active,15,fold change (FC) [17]: 2.5
